In ChEMBL document CHEMBL4043082, “Clerodane Diterpenoid Glucosides from the Stems of Tinospora sinensis” (J Nat Prod, 2017):

Experiments:
N9 = assay: Inhibition of LPS-induced nitric oxide production in mouse N9 cells by Griess reaction based assay; assay type: functional, cell-based
Procedure, shortened: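 N9 microglial cells activated with LPS; nitrite accumulation in culture supernatants measured by Griess reaction; microglial cell viability checked in parallel by MTT assay.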

HeLa = assay: Cytotoxicity against human HeLa cells assessed as reduction in cell viability incubated for 48 hrs by MTT assay; assay type: functional, cell-based
Procedure, shortened: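 HeLa cells seeded at 8 × 10^3 per well, exposed in triplicate to 2.5, 5, 10, 20 and 50 μM of each compound at 37 °C for 48 h; doxorubicin as positive control. MTT (5 mg/mL) added for 4 h, formazan dissolved in DMSO, absorbance at 570 nm; IC50 by Logit method.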

SMILES | IC50 (N9) | IC50 (HeLa)
CC(=O)O[C@@H]1[C@@H]2[C@H](CC[C@@]3(O)C(=O)O[C@H](c4ccoc4)C[C@@]23C)[C@H](O[C@@H]2O[C@H](CO)[C@@H](O)[C@H](O)[C@H]2O)C[C@@H]1O | ≥ 100 µM | ≥ 10 µM
COc1cc(/C=C\C(=O)O[C@@H]2C[C@H](OC(C)=O)[C@H](O)[C@@H]3[C@@H]2CC[C@@]2(O)C(=O)O[C@H](c4ccoc4)C[C@@]32C)ccc1O[C@@H]1O[C@H](CO)[C@@H](O)[C@H](O)[C@H]1O | ≥ 100 µM | ≥ 10 µM
C[C@@]12C[C@@H](c3ccoc3)OC(=O)[C@]1(O)CC[C@]1(C)[C@H]2[C@H]2C=C[C@]1(O[C@@H]1O[C@H](CO)[C@@H](O)[C@H](O)[C@H]1O)C(=O)O2 | ≥ 100 µM | ≥ 10 µM
CC(=O)O[C@@H]1[C@@H]2[C@H](CC[C@@]3(O)C(=O)O[C@H](c4ccoc4)C[C@@]23C)[C@H](O[C@@H]2O[C@H](CO)[C@@H](O)[C@H](O)[C@H]2O)C[C@@H]1OC(C)=O | ≥ 100 µM | ≥ 10 µM
COc1cc(/C=C/C(=O)O[C@H]2C[C@H](O)[C@H](O)[C@@H]3[C@@H]2CC[C@@]2(O)C(=O)O[C@H](c4ccoc4)C[C@@]32C)ccc1O[C@@H]1O[C@H](CO)[C@@H](O)[C@H](O)[C@H]1O | ≥ 100 µM | ≥ 10 µM
C[C@@]12CC[C@@]3(O)C(=O)O[C@H](c4ccoc4)C[C@@]3(C)[C@@H]1[C@@H](O[C@@H]1O[C@H](CO)[C@@H](O)[C@H](O)[C@H]1O)C=CC2=O | ≥ 100 µM | ≥ 10 µM
COc1cc(/C=C/C(=O)O[C@@H]2C[C@H](OC(C)=O)[C@H](O)[C@@H]3[C@@H]2CC[C@@]2(O)C(=O)O[C@H](c4ccoc4)C[C@@]32C)ccc1O[C@@H]1O[C@H](CO)[C@@H](O)[C@H](O)[C@H]1O | ≥ 100 µM | ≥ 10 µM
COc1cc(/C=C/C(=O)O[C@H]2C[C@H](OC(C)=O)[C@H](O)[C@@H]3[C@@H]2CC[C@@]2(O)C(=O)O[C@H](c4ccoc4)C[C@@]32C)ccc1O[C@@H]1O[C@H](CO)[C@@H](O)[C@H](O)[C@H]1O | ≥ 100 µM | ≥ 10 µM
COc1cc(/C=C/C(=O)O[C@@H]2C[C@H](O)[C@H](O)[C@@H]3[C@@H]2CC[C@@]2(O)C(=O)O[C@H](c4ccoc4)C[C@@]32C)ccc1O[C@@H]1O[C@H](CO)[C@@H](O)[C@H](O)[C@H]1O | ≥ 100 µM | ≥ 10 µM
COc1cc(/C=C/C(=O)O[C@@H]2CC[C@H](O)[C@@H]3[C@@H]2CC[C@@]2(O)C(=O)O[C@H](c4ccoc4)C[C@@]32C)ccc1O[C@@H]1O[C@H](CO)[C@@H](O)[C@H](O)[C@H]1O | ≥ 100 µM | ≥ 10 µM
COc1cc(/C=C/C(=O)O[C@@H]2C[C@H](O)[C@H](OC(C)=O)[C@@H]3[C@@H]2CC[C@@]2(O)C(=O)O[C@H](c4ccoc4)C[C@@]32C)ccc1O[C@@H]1O[C@H](CO)[C@@H](O)[C@H](O)[C@H]1O | ≥ 100 µM | ≥ 10 µM
C[C@@]12C[C@@H](c3ccoc3)OC(=O)[C@]1(O)CC[C@H]1[C@H]2[C@@H](O)[C@@H](O)C[C@H]1O[C@@H]1O[C@H](CO)[C@@H](O)[C@H](O)[C@H]1O | ≥ 100 µM | 8.35 µM
CC(=O)O[C@H]1C[C@@H](O[C@@H]2O[C@H](CO)[C@@H](O)[C@H](O)[C@H]2O)[C@H]2CC[C@@]3(O)C(=O)O[C@H](c4ccoc4)C[C@@]3(C)[C@@H]2[C@H]1O | ≥ 100 µM | ≥ 10 µM
COc1cccc2c1C(=O)c1c(O)c3c(c(O)c1C2=O)C[C@@](O)(C(=O)CO)C[C@@H]3O[C@H]1C[C@H](N)[C@H](O)[C@H](C)O1 [DOXORUBICIN] | – | 0.32 µM
